This is an account of results in ChEMBL document CHEMBL1126604, “Synthesis and antiviral activity of 5-thien-2-yl-2'-deoxyuridine analogues” (1993).

Values after ≈ are worked out from the molar mass of the structure shown.

The first test relates to Human alphaherpesvirus 1. Kind of test: Minimum inhibitory concentration required to reduce herpes simplex virus-1 (HSV-1 (KOS)) virus-induced cytopathicity by 50%. The test is classed as functional.
Details: not given
`O=c1[nH]c(=O)n([C@H]2C[C@H](O)[C@@H](CO)O2)cc1-c1cccs1` showed an MIC of 1.5 µg/mL (≈ 4.83 µM).
On the same count and under the same terms, with `C[Si](C)(C)C#Cc1ccc(-c2cn([C@H]3C[C@H](O)[C@@H](CO)O3)c(=O)[nH]c2=O)s1` the figure was 0.07 µg/mL (≈ 0.172 µM).

In the next test the test system is Human alphaherpesvirus 2. Nature of the test: Minimum inhibitory concentration required to reduce herpes simplex virus-2 (HSV-2 (G)) virus-induced cytopathicity by 50%. Type of test: functional.
Details: not given
Background: Protection from cytopathic effect is a common read-out in antiviral testing.
Consider `O=c1[nH]c(=O)n([C@H]2C[C@H](O)[C@@H](CO)O2)cc1-c1cccs1`, for which the MIC was 50 µg/mL (≈ 161 µM).
As for `C[Si](C)(C)C#Cc1ccc(-c2cn([C@H]3C[C@H](O)[C@@H](CO)O3)c(=O)[nH]c2=O)s1`, the MIC was greater than 40 µg/mL.

Another test has as its system Human alphaherpesvirus 1. Kind of test: Minimum inhibitory concentration required to reduce thymidine kinase deficient-HSV-1 (B2006) virus-induced cytopathicity by 50%. The test is classed as functional.
Details: not given
`O=c1[nH]c(=O)n([C@H]2C[C@H](O)[C@@H](CO)O2)cc1-c1cccs1` displayed an MIC greater than 100 µg/mL.
Take `C[Si](C)(C)C#Cc1ccc(-c2cn([C@H]3C[C@H](O)[C@@H](CO)O3)c(=O)[nH]c2=O)s1`: the MIC was greater than 40 µg/mL.

The subject of a further test is Vaccinia virus. Kind of test: Minimum inhibitory concentration required to reduce vaccinia virus (VV) virus-induced cytopathicity by 50%. The following applies: Orthopoxvirus vaccinia. Type of test: functional.
Compound `O=c1[nH]c(=O)n([C@H]2C[C@H](O)[C@@H](CO)O2)cc1-c1cccs1` showed an MIC of 20 µg/mL (≈ 64.4 µM).
For `C[Si](C)(C)C#Cc1ccc(-c2cn([C@H]3C[C@H](O)[C@@H](CO)O3)c(=O)[nH]c2=O)s1`, the MIC was greater than 40 µg/mL.

System in a further test: not listed separately
Nature of the test: Minimum inhibitory concentration required to reduce virus-induced cell growth by 50%. The test is classed as functional. As to conditions: Homo sapiens.
`O=c1[nH]c(=O)n([C@H]2C[C@H](O)[C@@H](CO)O2)cc1-c1cccs1` returned an MIC of 45 µg/mL (≈ 145 µM).
`C[Si](C)(C)C#Cc1ccc(-c2cn([C@H]3C[C@H](O)[C@@H](CO)O3)c(=O)[nH]c2=O)s1` showed an MIC of 10 µg/mL (≈ 24.6 µM).

The next test deals with Human alphaherpesvirus 1. Nature of the test: Minimum inhibitory concentration required to reduce thymidine kinase deficient-HSV-1 (VMW 1837) virus-induced cytopathicity by 50%. The test is classed as functional.
Details: not given
Turning to `O=c1[nH]c(=O)n([C@H]2C[C@H](O)[C@@H](CO)O2)cc1-c1cccs1`, the MIC is greater than 100 µg/mL.
The compound `C[Si](C)(C)C#Cc1ccc(-c2cn([C@H]3C[C@H](O)[C@@H](CO)O3)c(=O)[nH]c2=O)s1` gave an MIC greater than 40 µg/mL.

A further test concerns Human alphaherpesvirus 3. Nature of the test: Minimum inhibitory concentration required to reduce TK-VZV (07-1) virus-induced cytopathicity by 50%. The test is classed as functional.
Details: not given
Regarding `O=c1[nH]c(=O)n([C@H]2C[C@H](O)[C@@H](CO)O2)cc1-c1cccs1`, the MIC amounted to 8 µg/mL (≈ 25.8 µM).
On the same count and under the same terms, in the case of `C[Si](C)(C)C#Cc1ccc(-c2cn([C@H]3C[C@H](O)[C@@H](CO)O3)c(=O)[nH]c2=O)s1` it was 21 µg/mL (≈ 51.7 µM).

The next test has as its system Cell line. Kind of test: Minimum concentration required to cause a microscopically detectable alteration of cell morphology. The test is classed as functional. As to conditions: Homo sapiens. A digest of the protocol:
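Cytotoxicity read as the minimum concentration causing a microscopically detectable alteration of normal cell morphology. Cells were human embryonic skin-muscle (E6SM) or human embryonic lung (HEL), seeded in 96-well plates.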
The compound `O=c1[nH]c(=O)n([C@H]2C[C@H](O)[C@@H](CO)O2)cc1-c1cccs1` gave an MIC of 100 µg/mL (≈ 322 µM).
As for `C[Si](C)(C)C#Cc1ccc(-c2cn([C@H]3C[C@H](O)[C@@H](CO)O3)c(=O)[nH]c2=O)s1`, the MIC stood at 100 µg/mL (≈ 246 µM).

Another test deals with Human alphaherpesvirus 1. Kind of test: Minimum inhibitory concentration required to reduce herpes simplex virus-1 (HSV-1 (McIntyre)) virus-induced cytopathicity by 50%. The test is classed as functional.
Details: not given
Compound `O=c1[nH]c(=O)n([C@H]2C[C@H](O)[C@@H](CO)O2)cc1-c1cccs1` came in with an MIC of 0.3 µg/mL (≈ 0.967 µM).

The test system of another test is Human alphaherpesvirus 3. Kind of test: Minimum inhibitory concentration required to reduce TK-VZV (YS/R) virus-induced cytopathicity by 50%. Type of test: functional.
Details: not given
In the case of `O=c1[nH]c(=O)n([C@H]2C[C@H](O)[C@@H](CO)O2)cc1-c1cccs1`, the MIC worked out at 30 µg/mL (≈ 96.7 µM).
Compound `C[Si](C)(C)C#Cc1ccc(-c2cn([C@H]3C[C@H](O)[C@@H](CO)O3)c(=O)[nH]c2=O)s1` yielded an MIC of 20 µg/mL (≈ 49.2 µM).

A further test relates to Human alphaherpesvirus 2. Nature of the test: Minimum inhibitory concentration required to reduce herpes simplex virus-2 (HSV-2 (Lyons)) virus-induced cytopathicity by 50%. The test is classed as functional.
Details: not given
With `O=c1[nH]c(=O)n([C@H]2C[C@H](O)[C@@H](CO)O2)cc1-c1cccs1`, the MIC was 20 µg/mL (≈ 64.4 µM).

The subject of another test is Human alphaherpesvirus 3. Kind of test: Minimum inhibitory concentration required to reduce Varicella-Zoster virus (VZV (Oka)) virus-induced cytopathicity by 50%.
Details: not given
Type of test: functional.
In the case of `O=c1[nH]c(=O)n([C@H]2C[C@H](O)[C@@H](CO)O2)cc1-c1cccs1`, the MIC was determined as 3 µg/mL (≈ 9.67 µM).
`C[Si](C)(C)C#Cc1ccc(-c2cn([C@H]3C[C@H](O)[C@@H](CO)O3)c(=O)[nH]c2=O)s1`: the MIC is 0.2 µg/mL (≈ 0.492 µM).

For the next test, the system named is Human alphaherpesvirus 2. Kind of test: Minimum inhibitory concentration required to reduce herpes simplex virus-2 (HSV-2 (196)) virus-induced cytopathicity by 50%. Type of test: functional.
Details: not given
`O=c1[nH]c(=O)n([C@H]2C[C@H](O)[C@@H](CO)O2)cc1-c1cccs1` displayed an MIC of 50 µg/mL (≈ 161 µM).

The test system of another test is Cytomegalovirus. Kind of test: Minimum inhibitory concentration required to reduce cytomegalo virus (CMV (AD-169)) virus-induced cytopathicity by 50%. As to conditions: Human betaherpesvirus 5. Type of test: functional.
`O=c1[nH]c(=O)n([C@H]2C[C@H](O)[C@@H](CO)O2)cc1-c1cccs1` gave an MIC of 60 µg/mL (≈ 193 µM).
Same read-out and setting: in the case of `C[Si](C)(C)C#Cc1ccc(-c2cn([C@H]3C[C@H](O)[C@@H](CO)O3)c(=O)[nH]c2=O)s1` it was greater than 10 µg/mL.

The next test deals with Human alphaherpesvirus 1. Kind of test: Minimum inhibitory concentration required to reduce herpes simplex virus-1 (HSV-1 (F)) virus-induced cytopathicity by 50%. The test is classed as functional.
Details: not given
For the compound `O=c1[nH]c(=O)n([C@H]2C[C@H](O)[C@@H](CO)O2)cc1-c1cccs1`, the MIC was 0.35 µg/mL (≈ 1.13 µM).

For a further test, the system named is Vesicular stomatitis virus. Kind of test: Minimum inhibitory concentration required to reduce VSV virus-induced cytopathicity by 50%. Type of test: functional.
Details: not given
For `O=c1[nH]c(=O)n([C@H]2C[C@H](O)[C@@H](CO)O2)cc1-c1cccs1`, the MIC was greater than 100 µg/mL.
For the compound `C[Si](C)(C)C#Cc1ccc(-c2cn([C@H]3C[C@H](O)[C@@H](CO)O3)c(=O)[nH]c2=O)s1`, the MIC is greater than 40 µg/mL.

The next test deals with Cytomegalovirus. Kind of test: Minimum inhibitory concentration required to reduce cytomegalo virus (CMV (Davis)) virus-induced cytopathicity by 50%. The following applies: Human betaherpesvirus 5. The test is classed as functional.
`O=c1[nH]c(=O)n([C@H]2C[C@H](O)[C@@H](CO)O2)cc1-c1cccs1` returned an MIC of 40 µg/mL (≈ 129 µM).
As to `C[Si](C)(C)C#Cc1ccc(-c2cn([C@H]3C[C@H](O)[C@@H](CO)O3)c(=O)[nH]c2=O)s1`, the MIC is greater than 10 µg/mL.
